One compound from ChEMBL document CHEMBL4680373, “Evaluation of 5-(Trifluoromethyl)-1,2,4-oxadiazole-Based Class IIa HDAC Inhibitors for Huntington's Disease” (ACS Med Chem Lett, 2021) can be followed below.

Series [1] concerns the target Histone deacetylase 3/Nuclear receptor corepressor 1 (HDAC3/NCoR1) (Homo sapiens). Put plainly: Inhibition of HDAC3/NCOR1 (unknown origin) using Boc-Lys(Ac) as substrate by fluorogenic assay.
In a further series the target is Histone deacetylase 2 (Homo sapiens, UniProt Q92769). The experiment in a line: Inhibition of HDAC2 (unknown origin) using Ac-Arg-Gly-Lys(Ac) as substrate by fluorogenic assay.
Histone deacetylase 2, sequence (Q92769 whole entry, canonical isoform): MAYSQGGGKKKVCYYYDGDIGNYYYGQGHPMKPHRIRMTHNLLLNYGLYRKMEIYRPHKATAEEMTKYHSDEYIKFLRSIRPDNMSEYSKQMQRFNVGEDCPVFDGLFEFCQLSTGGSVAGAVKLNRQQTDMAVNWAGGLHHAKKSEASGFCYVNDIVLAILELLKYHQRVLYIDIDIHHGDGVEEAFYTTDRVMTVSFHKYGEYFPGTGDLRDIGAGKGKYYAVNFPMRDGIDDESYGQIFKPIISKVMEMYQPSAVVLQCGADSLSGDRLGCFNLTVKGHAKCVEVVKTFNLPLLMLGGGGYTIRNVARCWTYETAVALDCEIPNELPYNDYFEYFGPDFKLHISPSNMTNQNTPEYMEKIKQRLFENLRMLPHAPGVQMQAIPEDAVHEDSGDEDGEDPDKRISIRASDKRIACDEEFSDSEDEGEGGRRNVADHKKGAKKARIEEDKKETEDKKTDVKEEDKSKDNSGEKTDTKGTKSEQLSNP
The next series has as its target Histone deacetylase 9 (Homo sapiens, UniProt Q9UKV0). Put plainly: Inhibition of HDAC9 (unknown origin) using Boc Lys(TFA) as substrate by fluorogenic assay. In short, it runs like this: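 Biochemical HDAC isoform assay with the artificial fluorogenic substrate Boc-Lys-(TFA)-AMC, which is specific to class IIa enzymes and HDAC8. IC50 taken as the geometric mean of three experiments.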

Series [2] can be described thus: Toxicity in CBAxC57BL/6J mouse assessed as effect on flat body posture at 10 to 100 mg/kg, po bid for 14.5 days. The format is organism-based. The settings on record: in vivo, 348 h, dose 10-100 mg/kg, time 14.5 day. In short, it runs like this:
(§1)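 R6/2 HD mice and wild-type littermates, male and female, were dosed orally b.i.d. at 10, 30 or 100 mg/kg or with vehicle for 14.5 days. Vehicle was 10% (w/v) hydroxypropyl-β-cyclodextrin in 50 mM citrate buffer. Body weight, body temperature, passive observations and active manipulation scores were recorded. Blood and brain were collected 2 h after the final dose.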

In a further series the target is Cytochrome P450 2D6 (Homo sapiens, UniProt P10635). Put plainly: Inhibition of CYP2D6 in human liver microsomes using dextromethorphan as substrate incubated for 15 mins by LC-MS/MS analysis. Format: ADME. For orientation: Liver microsomes are vesicles of endoplasmic reticulum, rich in cytochrome P450 enzymes.
Cytochrome P450 2D6, sequence (P10635 whole entry): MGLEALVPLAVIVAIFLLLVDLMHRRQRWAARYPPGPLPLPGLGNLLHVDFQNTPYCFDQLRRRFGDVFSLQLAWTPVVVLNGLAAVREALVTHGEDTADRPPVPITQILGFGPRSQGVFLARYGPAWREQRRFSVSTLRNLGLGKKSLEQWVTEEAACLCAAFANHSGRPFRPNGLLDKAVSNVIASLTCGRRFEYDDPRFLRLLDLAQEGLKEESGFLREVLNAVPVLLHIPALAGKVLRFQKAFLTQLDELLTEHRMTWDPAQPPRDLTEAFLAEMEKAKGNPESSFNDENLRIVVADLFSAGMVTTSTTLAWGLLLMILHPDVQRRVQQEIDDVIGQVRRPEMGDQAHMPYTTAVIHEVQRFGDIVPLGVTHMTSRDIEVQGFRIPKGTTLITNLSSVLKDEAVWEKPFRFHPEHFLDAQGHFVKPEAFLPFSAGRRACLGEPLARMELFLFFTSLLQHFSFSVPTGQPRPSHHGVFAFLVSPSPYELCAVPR
Series [3] in a line: Intrinsic Clearance in mouse liver microsomes. Format: ADME, Microsome. The settings on record: read-out: CLH.
Series [4] deals with Class 1 histone deacetylase (Homo sapiens, UniProt Q13547+O15379+Q92769+Q9BY41). The experiment in a line: Inhibition of Class 1 HDAC in human HEK293 cells using H4K12 as substrate by fluorogenic assay. Format: cell-based.
Series [5] concerns the target T1, Protein deacetylase HDAC6 (Homo sapiens, UniProt Q9UBN7).
T1 sequence (Q9UBN7 whole entry): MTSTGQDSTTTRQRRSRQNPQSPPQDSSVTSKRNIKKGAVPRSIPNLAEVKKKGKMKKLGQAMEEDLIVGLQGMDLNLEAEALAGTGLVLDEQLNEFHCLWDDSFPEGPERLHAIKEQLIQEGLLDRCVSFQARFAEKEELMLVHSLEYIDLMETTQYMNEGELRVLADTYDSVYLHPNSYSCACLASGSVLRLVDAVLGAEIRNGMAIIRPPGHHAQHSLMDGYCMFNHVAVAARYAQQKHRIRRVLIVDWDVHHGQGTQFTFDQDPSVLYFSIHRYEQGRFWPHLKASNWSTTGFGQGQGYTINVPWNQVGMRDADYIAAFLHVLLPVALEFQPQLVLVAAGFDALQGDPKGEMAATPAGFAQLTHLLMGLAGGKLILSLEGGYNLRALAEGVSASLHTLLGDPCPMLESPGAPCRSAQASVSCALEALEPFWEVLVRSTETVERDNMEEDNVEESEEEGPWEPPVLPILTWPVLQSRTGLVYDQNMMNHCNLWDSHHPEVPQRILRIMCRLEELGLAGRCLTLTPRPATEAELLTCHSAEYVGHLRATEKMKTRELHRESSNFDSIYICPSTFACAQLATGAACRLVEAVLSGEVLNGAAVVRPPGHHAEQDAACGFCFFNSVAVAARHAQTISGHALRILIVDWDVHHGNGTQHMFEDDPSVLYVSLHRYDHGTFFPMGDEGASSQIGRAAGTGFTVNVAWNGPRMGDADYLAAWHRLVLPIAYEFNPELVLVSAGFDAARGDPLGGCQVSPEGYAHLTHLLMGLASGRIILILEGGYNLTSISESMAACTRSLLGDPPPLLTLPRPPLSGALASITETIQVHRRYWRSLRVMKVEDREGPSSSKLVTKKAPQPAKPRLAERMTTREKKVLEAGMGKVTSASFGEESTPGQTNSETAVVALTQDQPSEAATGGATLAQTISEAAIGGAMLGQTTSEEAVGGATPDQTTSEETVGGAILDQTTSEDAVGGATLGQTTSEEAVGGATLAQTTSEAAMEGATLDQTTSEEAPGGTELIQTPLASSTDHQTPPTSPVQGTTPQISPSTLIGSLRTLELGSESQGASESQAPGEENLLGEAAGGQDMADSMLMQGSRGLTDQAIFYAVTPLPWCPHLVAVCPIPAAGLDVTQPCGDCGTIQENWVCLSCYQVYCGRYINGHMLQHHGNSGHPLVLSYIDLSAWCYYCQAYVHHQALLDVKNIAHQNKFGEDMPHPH
The experiment in a line: Inhibition of HDAC6 (unknown origin) expressed in human HEK-Freestyle cells using Boc-Lys(Ac) as substrate by fluorogenic assay. The format is cell-based. In short, it runs like this: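 HDAC6 was supplied as lysate of HEK cells overexpressing the enzyme. Activity was read with the class I/IIb-specific fluorogenic substrate Boc-Lys-(Ac)-AMC. IC50 is the geometric mean of three experiments.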

Series [6] deals with Muscarinic acetylcholine receptor M4 (Homo sapiens, UniProt P08173). Put plainly: Displacement of [3H]4-DAMP from human recombinant M4 receptor incubated for 1 hr by radiometric scintillation counting analysis. A general note: Loss of bound radioactivity is the signal in a displacement assay; it reports binding, not function.
Muscarinic acetylcholine receptor M4, sequence (P08173 whole entry): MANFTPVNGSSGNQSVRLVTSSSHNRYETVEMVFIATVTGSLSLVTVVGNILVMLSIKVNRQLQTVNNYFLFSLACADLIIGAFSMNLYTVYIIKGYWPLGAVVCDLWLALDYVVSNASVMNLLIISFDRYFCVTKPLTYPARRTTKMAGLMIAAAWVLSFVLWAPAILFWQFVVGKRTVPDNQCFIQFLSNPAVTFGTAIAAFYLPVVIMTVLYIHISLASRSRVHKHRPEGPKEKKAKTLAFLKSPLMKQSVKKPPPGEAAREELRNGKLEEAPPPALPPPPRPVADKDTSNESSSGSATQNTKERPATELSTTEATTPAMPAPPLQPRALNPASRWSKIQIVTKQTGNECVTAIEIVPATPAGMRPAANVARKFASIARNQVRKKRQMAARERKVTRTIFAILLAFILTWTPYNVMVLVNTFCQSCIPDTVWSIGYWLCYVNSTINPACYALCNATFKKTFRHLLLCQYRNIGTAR
The target of series [7] is Muscarinic acetylcholine receptor M5 (Homo sapiens) (UniProt P08912). Put plainly: Displacement of [3H]4-DAMP from human recombinant M5 receptor at 10 uM incubated for 1 hr by radiometric scintillation counting analysis. The gist of the method: (§2)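 Broad selectivity panel of binding, cellular, functional and enzymatic assays run by a contract lab. Each test was done at a single 10 μM concentration and reported as percent inhibition.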
Muscarinic acetylcholine receptor M5 (Homo sapiens), sequence (P08912 whole entry): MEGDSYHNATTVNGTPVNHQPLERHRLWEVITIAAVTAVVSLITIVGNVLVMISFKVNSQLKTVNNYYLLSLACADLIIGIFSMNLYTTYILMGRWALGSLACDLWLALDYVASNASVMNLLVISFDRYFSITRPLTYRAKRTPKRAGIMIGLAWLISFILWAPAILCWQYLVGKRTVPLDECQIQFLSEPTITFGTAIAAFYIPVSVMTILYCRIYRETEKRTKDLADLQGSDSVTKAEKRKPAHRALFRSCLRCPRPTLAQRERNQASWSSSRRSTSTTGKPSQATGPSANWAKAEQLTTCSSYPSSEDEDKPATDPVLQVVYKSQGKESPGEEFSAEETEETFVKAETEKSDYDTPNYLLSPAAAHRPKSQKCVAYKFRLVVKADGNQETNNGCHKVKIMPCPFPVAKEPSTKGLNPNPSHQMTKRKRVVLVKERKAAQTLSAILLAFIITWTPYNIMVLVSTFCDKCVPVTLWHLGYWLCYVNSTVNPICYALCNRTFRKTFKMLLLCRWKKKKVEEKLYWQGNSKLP

Series [8] can be described thus: Tmax in C57BL/6J mouse brain at 11.5 mg/kg, po administered via gavage by LC-MS/MS analysis. Format: ADME, organism-based.
Series [9] in a line: Time during which drug concentration exceeds the IC50 for inhibition of human Class 2A HDAC in C57BL/6J mouse brain at 30 mg/kg, po administered via gavage by LC-MS/MS analysis. The settings on record: in vivo. Format: organism-based. The gist of the method:
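Single oral gavage doses of 10, 30 or 100 mg/kg were given to C57/BL6 mice. Brain and blood were sampled from 0.25 to 12 h and compound measured by LC-MS/MS. The time that total brain exposure stayed above the class IIa cellular IC50 was then estimated.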

Series [10] is described as follows: Metabolic stability of the compound in mouse blood. The format is ADME, tissue-based.
In series [11] the target is Muscarinic acetylcholine receptor M2 (Homo sapiens, UniProt P08172). The experiment in a line: Displacement of [3H]AF-DX384 from human recombinant M2 receptor incubated for 1 hr by radiometric scintillation counting analysis.
Muscarinic acetylcholine receptor M2, sequence (P08172 whole entry): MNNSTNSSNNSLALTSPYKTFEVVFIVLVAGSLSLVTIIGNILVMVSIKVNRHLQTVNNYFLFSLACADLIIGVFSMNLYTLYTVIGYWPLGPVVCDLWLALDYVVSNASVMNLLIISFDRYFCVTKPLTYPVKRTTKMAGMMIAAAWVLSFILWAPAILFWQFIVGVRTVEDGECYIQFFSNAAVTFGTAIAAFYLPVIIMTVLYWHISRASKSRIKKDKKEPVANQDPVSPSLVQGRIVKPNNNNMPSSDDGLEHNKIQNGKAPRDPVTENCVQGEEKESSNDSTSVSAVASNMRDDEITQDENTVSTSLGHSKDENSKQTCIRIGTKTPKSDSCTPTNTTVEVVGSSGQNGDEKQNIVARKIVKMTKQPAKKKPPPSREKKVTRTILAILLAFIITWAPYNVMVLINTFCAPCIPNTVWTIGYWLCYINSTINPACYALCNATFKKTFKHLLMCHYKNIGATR
Series [12] addresses Cav1.2 (voltage-dependent L-type calcium channel subunit alpha-1C) (Rattus norvegicus, UniProt P22002). The experiment in a line: Displacement of [3H]Diltiazem from Cav1.2 in rat brain at 10 uM incubated for 120 mins by radiometric scintillation counting analysis. Format: tissue-based. The settings on record: probe [3H]Diltiazem. The gist of the method: as §2
Series [13] in a line: Toxicity in CBAxC57BL/6J mouse assessed as effect on stereotypy at 10 to 100 mg/kg, po bid for 14.5 days. Format: organism-based. The settings on record: in vivo, 348 h, dose 10-100 mg/kg, time 14.5 day. In short, it runs like this: as §1

Cav1.2 (voltage-dependent L-type calcium channel subunit alpha-1C), sequence (P22002 whole entry): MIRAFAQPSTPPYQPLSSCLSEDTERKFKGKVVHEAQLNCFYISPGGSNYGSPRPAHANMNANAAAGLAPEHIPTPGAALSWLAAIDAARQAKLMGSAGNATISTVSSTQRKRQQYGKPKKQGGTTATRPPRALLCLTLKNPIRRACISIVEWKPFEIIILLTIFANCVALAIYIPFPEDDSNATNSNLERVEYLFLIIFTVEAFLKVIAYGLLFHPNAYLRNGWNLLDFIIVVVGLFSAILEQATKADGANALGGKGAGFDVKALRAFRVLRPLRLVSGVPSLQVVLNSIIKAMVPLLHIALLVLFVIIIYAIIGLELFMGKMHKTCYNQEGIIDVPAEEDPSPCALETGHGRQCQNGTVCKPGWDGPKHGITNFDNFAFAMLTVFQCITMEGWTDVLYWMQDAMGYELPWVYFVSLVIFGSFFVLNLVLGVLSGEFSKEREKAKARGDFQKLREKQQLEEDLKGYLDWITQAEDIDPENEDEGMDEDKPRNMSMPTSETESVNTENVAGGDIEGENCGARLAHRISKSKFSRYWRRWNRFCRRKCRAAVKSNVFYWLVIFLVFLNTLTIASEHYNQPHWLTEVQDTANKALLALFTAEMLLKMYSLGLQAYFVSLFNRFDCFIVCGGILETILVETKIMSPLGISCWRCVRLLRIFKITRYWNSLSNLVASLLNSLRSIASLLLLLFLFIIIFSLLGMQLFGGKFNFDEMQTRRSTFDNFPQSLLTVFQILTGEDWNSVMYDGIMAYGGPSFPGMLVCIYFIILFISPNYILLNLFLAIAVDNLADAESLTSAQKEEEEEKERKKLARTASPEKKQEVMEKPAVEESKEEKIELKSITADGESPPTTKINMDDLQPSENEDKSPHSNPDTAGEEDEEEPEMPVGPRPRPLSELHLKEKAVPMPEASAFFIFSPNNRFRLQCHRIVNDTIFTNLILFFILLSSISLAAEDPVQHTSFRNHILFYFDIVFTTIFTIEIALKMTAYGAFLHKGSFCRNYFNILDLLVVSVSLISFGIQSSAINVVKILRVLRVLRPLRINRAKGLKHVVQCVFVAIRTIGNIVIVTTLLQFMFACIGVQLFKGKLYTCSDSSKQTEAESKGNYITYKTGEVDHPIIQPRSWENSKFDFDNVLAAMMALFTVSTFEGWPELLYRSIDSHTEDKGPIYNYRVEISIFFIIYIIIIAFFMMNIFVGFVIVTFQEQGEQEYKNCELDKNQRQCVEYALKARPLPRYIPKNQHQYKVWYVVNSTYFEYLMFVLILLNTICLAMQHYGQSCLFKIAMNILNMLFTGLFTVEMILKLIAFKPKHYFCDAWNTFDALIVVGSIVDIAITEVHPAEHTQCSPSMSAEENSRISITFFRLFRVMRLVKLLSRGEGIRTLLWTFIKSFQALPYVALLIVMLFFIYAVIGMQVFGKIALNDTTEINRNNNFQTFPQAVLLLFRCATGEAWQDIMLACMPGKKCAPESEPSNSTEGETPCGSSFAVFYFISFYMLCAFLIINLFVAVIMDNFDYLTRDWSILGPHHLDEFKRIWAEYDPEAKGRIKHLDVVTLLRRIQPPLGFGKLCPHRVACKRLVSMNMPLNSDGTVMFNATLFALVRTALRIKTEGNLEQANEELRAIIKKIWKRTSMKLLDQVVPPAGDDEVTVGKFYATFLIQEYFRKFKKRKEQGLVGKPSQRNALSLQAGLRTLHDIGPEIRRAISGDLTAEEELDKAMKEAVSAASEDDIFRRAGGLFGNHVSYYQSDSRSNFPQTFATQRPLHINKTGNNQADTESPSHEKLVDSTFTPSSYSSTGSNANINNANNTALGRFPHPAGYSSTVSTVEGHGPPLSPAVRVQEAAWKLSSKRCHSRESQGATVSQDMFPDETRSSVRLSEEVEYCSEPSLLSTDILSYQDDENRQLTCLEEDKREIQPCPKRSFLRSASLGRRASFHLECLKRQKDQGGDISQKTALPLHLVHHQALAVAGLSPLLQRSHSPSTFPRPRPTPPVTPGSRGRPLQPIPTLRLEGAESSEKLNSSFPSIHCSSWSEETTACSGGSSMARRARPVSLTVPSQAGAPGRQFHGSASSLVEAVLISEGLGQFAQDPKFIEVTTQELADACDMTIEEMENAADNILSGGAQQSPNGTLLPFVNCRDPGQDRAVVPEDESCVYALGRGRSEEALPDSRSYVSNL

In general, IC50 refers to the concentration needed to halve the response being measured. For orientation: Kd means the free concentration of one partner at which half of the binding sites on the other are occupied at equilibrium, for simple one-to-one binding. In general, inhibition refers to the relative decrease from the control value, in per cent. For orientation: Tmax means the time from dosing to the highest level. In the case of `C[C@H](CN1CCC[C@@H]1C)NC(=O)c1ccc(-c2noc(C(F)(F)F)n2)cc1`, the IC50 in series [1] was 10 µM; on Histone deacetylase 2 it was 27 µM; on Histone deacetylase 9, 0.03 µM; against Cytochrome P450 2D6, over 50 µM; in series [4] it was 9.9 µM; in series [5] it was 22 µM. For the same compound, the Activity result in series [2] and in [13] was “Non-Toxic” in each case. Besides, in [3], the CLint scaled came out at 86 mL/min/kg. For the same compound, the Kd in series [6] and in series [11] was over 5 µM each time. For the same compound, in series [7], the inhibition is over 80%. Further, the Tmax in [8] turned out to be 30 min. Besides, the “T>IC50” value in series [9] was determined as 8 h. Further, the Stabilty entry in series [10] was “Stable”. Also, in series [12], the inhibition at 2 h, 10 µM is over 50%.
